Structures are written as SMILES.

The data set in a line: Toxicity liver stage against HepG2, at 10uM. The conditions noted are these: human, HepG2-A16-CD81EGFP cells; read-out: INHIBITION
Format: cell-based. The arrangement: test concentration 10 uM, cell line HepG2-A16-CD81EGFP. In short, it runs like this: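 Uninfected HepG2-A16-CD81EGFP cells, 3 × 10^3 per well, 1536-well, plated on prespotted compound at 10 μM final, parasite-free screening media added to match infected plates; puromycin 10 μM positive, DMSO 0.5% negative; run in parallel with 48 h PbLuc assay at 37 °C, 5% CO2; viability by CellTiter-Glo luminescence, normalized to controls.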
In the case of `CC(C)(C)n1ncc2c(=O)n(CC(=O)NCc3ccccc3)cnc21`, the cytotoxicity at 10 µM worked out at 42%.

As to `Fc1ccc(Sc2ccccc2CNC2=NCCN2)cc1`, the cytotoxicity at 10 µM amounted to 18.9%.

Turning to `CCS(=O)(=O)N1CCc2ccc(NC(=O)Nc3cccc(C)c3)cc21`, the cytotoxicity at 10 µM was found to be 42.3%.

As for `O=S(=O)(c1ccc(Cl)s1)N1CCN(Cc2nc(-c3ccco3)cs2)CC1`, the cytotoxicity at 10 µM turned out to be 47.6%.

Regarding `CCc1ccc(S(=O)(=O)NCC2CCN(c3cnccn3)CC2)s1`, the cytotoxicity at 10 µM was 7.69%.

For `Cn1nc(N2CCCC(C(=O)Nc3nc4ccccc4s3)C2)ccc1=O` (stereo not given), the cytotoxicity at 10 µM is 27.6%.

For the compound `CC(C)(C)NC(=O)N1CCC(Oc2ccc(C(F)(F)F)cn2)CC1`, the cytotoxicity at 10 µM was found to be 6.91%.

Consider `CC(C)Nc1nc2c(c(NC3CC3)n1)CN(C(=O)Cc1ccsc1)CC2`, for which the cytotoxicity at 10 µM is 10.4%.

With `Cc1cnc(NC2CCc3c(ccc(=O)n3CC3CC3)C2)nc1` (stereo not given), the cytotoxicity at 10 µM was -137%.

With `COCCN1C[C@H]2CCN(c3ncccn3)CC[C@H]2S1(=O)=O`, the cytotoxicity at 10 µM was -2.2%.

Regarding `CC(C)c1ccc(NC(=O)Cn2cc(I)cn2)cc1`, the cytotoxicity at 10 µM is 2.77%.

For the compound `O=C(Nc1ccc(Cl)cn1)c1nn(C2CCS(=O)(=O)C2)c2c1CCCC2` (stereo not given), the cytotoxicity at 10 µM was found to be 1.61%.

For `CC(C)c1ccc(OCn2ccc(C(=O)N3CCCC3)n2)cc1`, the cytotoxicity at 10 µM was 12.7%.

As for `Cc1ccc(-c2noc(C3CCN3C(=O)c3cc[nH]n3)n2)s1` (stereo not given), the cytotoxicity at 10 µM is 8.47%.

`CC(C)CNc1cc(-c2c[nH]nc2C2CCN(C(=O)C3CC3)C2)ccn1` (stereo not given): the cytotoxicity at 10 µM stood at 83.8%.

In the case of `Cc1cc(CN2CCc3nc(-c4ccncc4)nc(O)c3CC2)c(C)s1`, the cytotoxicity at 10 µM came out at 3.27%.

Turning to `CCn1ccc(-c2cc(NCCCOc3ccccc3C)nc(C)n2)n1`, the cytotoxicity at 10 µM is -5.28%.

Regarding `CCc1c(C)nc2cc(C3CCN(CCc4ccccc4)C3)nn2c1O` (stereo not given), the cytotoxicity at 10 µM is -20.1%.

Consider `CN(C)S(=O)(=O)N1CCCC(c2cccc(Cc3ccc(Cl)cc3)n2)C1` (stereo not given), for which the cytotoxicity at 10 µM worked out at 56%.

As for `O=c1c(Cc2ccc(Cl)cc2Cl)c(O)ccn1CC1CC1`, the cytotoxicity at 10 µM was 13.6%.

As to `O=C1NCCCCC1SCc1coc(-c2ccc(F)cc2)n1` (stereo not given), the cytotoxicity at 10 µM amounted to 47.5%.

For the compound `Cc1cnn(C2CN(C(C)c3nc(-c4ccccc4)no3)C2)c1` (stereo not given), the cytotoxicity at 10 µM is -2.21%.

For the compound `Cc1ccc(OCCCC(=O)Nc2nonc2C)cc1C`, the cytotoxicity at 10 µM is 7.03%.

`CC(Cc1ccco1)NC(=O)NCc1ncnn1C` (stereo not given): the cytotoxicity at 10 µM came out at 2.02%.

As for `CC1CCN(C(=O)CSCCN2CCOCC2)CC1`, the cytotoxicity at 10 µM came out at 1.89%.

In the case of `Clc1cccc(C(NCc2ncc[nH]2)c2ccccn2)c1` (stereo not given), the cytotoxicity at 10 µM was determined as 0.863%.

For `CC(C)(C)n1ncc(NCC(O)c2ccccc2C(F)(F)F)c(Cl)c1=O` (stereo not given), the cytotoxicity at 10 µM came out at 53.6%.

For `COCC(O)CN(C)c1cc(C(F)(F)F)nc(-c2cccnc2)n1` (stereo not given), the cytotoxicity at 10 µM came out at 7.02%.

`CCN1CC(CN(C)c2cc(C)nc(N)n2)Oc2ccccc21` (stereo not given): the cytotoxicity at 10 µM amounted to 38.8%.

With `N#Cc1c(Cl)nsc1NCc1cccnc1OC1CCCC1`, the cytotoxicity at 10 µM was determined as 27.1%.

As to `CCn1nc(C)cc1C(=O)OCCNc1ncnc2ccccc12`, the cytotoxicity at 10 µM came to 61.8%.

As to `O=C(NCC1(O)CCSC1)c1ccoc1` (stereo not given), the cytotoxicity at 10 µM is -12.7%.

For `CC(C)C(C)(C#N)NC(=O)CN1CCCN(Cc2ccccc2F)CC1` (stereo not given), the cytotoxicity at 10 µM was -5.84%.

On to `COC(=O)C(C)(C)NC(=O)C1CC(=O)N(C2CC2)C1` (stereo not given), for which the cytotoxicity at 10 µM was -139%.

Take `CC(C)c1ccc(C(CN)N2CCc3sccc3C2)cc1` (stereo not given): the cytotoxicity at 10 µM amounted to 1.66%.

In the case of `COc1ccc(C(=O)NCCCOC(C)c2ccccc2)c(OC)c1` (stereo not given), the cytotoxicity at 10 µM is -17.3%.

Regarding `Cc1cnn(-c2cccc(N3CCN(c4cc(C)nc(C)n4)CC3)n2)c1`, the cytotoxicity at 10 µM came to 7.82%.

Regarding `O=S1(=O)CCN2C(=N1)Oc1ccc(S(=O)(=O)N3CCCC3)cc12`, the cytotoxicity at 10 µM is 18.2%.

On to `CS(=O)(=O)c1cccc(C(=O)NCC2(c3ccccc3)CC2)c1`, for which the cytotoxicity at 10 µM amounted to 1.47%.

`NC(=O)c1ccc(N2CCCCC2)c(NC(=O)c2cc(Br)ccc2F)c1`: the cytotoxicity at 10 µM is -12.9%.

In the case of `O=C1N(Cc2ccc(F)c(F)c2)CCCC12CCN(C1CCCCC1)C2` (stereo not given), the cytotoxicity at 10 µM is -0.268%.

Take `O=C1O[C@@H]2CN(c3ccccn3)C[C@@H]2N1CCCc1ccc(F)cc1`: the cytotoxicity at 10 µM was -2.88%.

Regarding `Cc1nc(C)c(CCN2CCC(Oc3ccccc3F)CC2)s1`, the cytotoxicity at 10 µM was 42.9%.

In the case of `CCC(NC(=O)c1cc(CC(C)C)nn1C)c1cccc(C)n1` (stereo not given), the cytotoxicity at 10 µM was -116%.

Take `CCCc1nc(C(=O)NCCN2CCC(c3ccccc3C)C2)cs1` (stereo not given): the cytotoxicity at 10 µM is -37.9%.

Take `COc1cccc(OCC2CCCN(C(=O)CCn3ccnc3)C2)c1` (stereo not given): the cytotoxicity at 10 µM is -19.8%.

As to `N#Cc1cccnc1N1CCCC(CO)(Cc2ccc(F)cc2)C1` (stereo not given), the cytotoxicity at 10 µM worked out at 3.3%.

Regarding `CC(C)[C@H](C)NC1CCN(c2ccc(-c3cscn3)cc2)CC1`, the cytotoxicity at 10 µM was -50.8%.

With `Cc1ccccc1-c1noc(-c2ccc(N(C)C3CCOCC3)nc2)n1`, the cytotoxicity at 10 µM came out at 2.65%.

For `CC(=O)N1CCN(Cc2cccc3c2sc2ccccc23)CC(O)C1` (stereo not given), the cytotoxicity at 10 µM was -12.9%.

Turning to `Cc1nn2cc(CCNC(=O)c3cc(C(C)C)nn3C)nc2s1`, the cytotoxicity at 10 µM stood at 34.9%.

For the compound `Cc1nc(N2CCC3(CCCN(CC4CC4)C3=O)C2)c2sccc2n1` (stereo not given), the cytotoxicity at 10 µM amounted to 42%.

With `CCCOc1ccccc1CCCNc1ncnc2oc(C)nc12`, the cytotoxicity at 10 µM was 22.4%.

Regarding `COCC1(Nc2nc(C)nc3c2cnn3C)CCCC1`, the cytotoxicity at 10 µM came to 37.4%.

In the case of `Cc1cc(C2CCC2)nc(N2CCN(Cc3nccn3C)CC2)n1`, the cytotoxicity at 10 µM is -6.86%.

In the case of `CC(C)Cc1nc(CN2CCc3onc(-c4cccc(F)c4)c3C2)no1`, the cytotoxicity at 10 µM stood at 2.3%.

On to `CC(C)Oc1ccc(CN2CCCC(N3CCOCC3)C2)cc1CO` (stereo not given), for which the cytotoxicity at 10 µM came out at 1.48%.

As to `CSC(C)Cc1c(-c2ccccc2)ncn1CCCNc1cccnc1` (stereo not given), the cytotoxicity at 10 µM turned out to be 15.1%.

With `Cc1nc(NCCc2noc(C3CCCO3)n2)c2sccc2n1` (stereo not given), the cytotoxicity at 10 µM amounted to 53.6%.

As for `COc1ccccc1OC1CN(C(=O)c2c(C)nc3ccc(C)cn23)C1`, the cytotoxicity at 10 µM was -0.376%.

As to `CNc1nc(C)cc(NC2CCCN(C3Cc4ccccc4C3)C2)n1` (stereo not given), the cytotoxicity at 10 µM was determined as 12.5%.

For `Cc1cc(CN(C)CC2CCCN(CCc3ccc(Cl)cc3)C2)[nH]n1` (stereo not given), the cytotoxicity at 10 µM was -12.5%.

As for `Clc1cccc(C2CCN(c3ncnc4c3CCNC4)C2)c1` (stereo not given), the cytotoxicity at 10 µM was determined as 50%.

With `CCc1cc(N(C)Cc2cc[nH]n2)n2nc(C)c(C)c2n1`, the cytotoxicity at 10 µM worked out at 24%.

Regarding `Cc1nc(CCN2CCC(Oc3ccccc3F)CC2)c(C)s1`, the cytotoxicity at 10 µM is 7.08%.

Consider `CCCN1CCC(NC(=O)c2csc(C)c2-c2ccccc2)CC1`, for which the cytotoxicity at 10 µM is -133%.

For the compound `Cc1ccc2c(c1)c(CNC(=O)C1CC(=O)N(CCN(C)C)C1)nn2C` (stereo not given), the cytotoxicity at 10 µM is 1.66%.

For `CN(C)c1nc2c(c(N3CCC4(CC3)CNC(=O)C4)n1)CCCC2`, the cytotoxicity at 10 µM worked out at 0.995%.

Regarding `CCCn1cc(-c2ccnc(NC3CCc4ccccc43)n2)c(C)n1` (stereo not given), the cytotoxicity at 10 µM amounted to 10.1%.

As for `Cc1csc2ncnc(N3CCC(Cn4cc(C(C)(C)N)nn4)CC3)c12`, the cytotoxicity at 10 µM is 25.5%.

Turning to `Nc1nc(CCC(=O)N2CCOC(CC3CCCCC3)C2)cs1` (stereo not given), the cytotoxicity at 10 µM was -9.18%.

Regarding `CN(C)S(=O)(=O)N1CCCC(c2cccc(Cc3ccccc3)n2)C1` (stereo not given), the cytotoxicity at 10 µM amounted to 20.5%.

For `Cc1ccc(-c2noc(CN3CCC(N4CCNC4=O)CC3)n2)cc1`, the cytotoxicity at 10 µM was found to be 31%.

In the case of `COc1ccc(C2=CCN(C(=O)CN(CC(N)=O)C(C)C)CC2)cc1`, the cytotoxicity at 10 µM was found to be 23.3%.

Consider `CCc1nc(CN2CCCN(c3nn4cc(C)nc4s3)CC2)no1`, for which the cytotoxicity at 10 µM is -14.7%.

Turning to `Cc1cc(C)c(CNC(=O)N2CCCC2c2cc(C)on2)c(=O)[nH]1` (stereo not given), the cytotoxicity at 10 µM was found to be 1.1%.

With `CC(NC(=O)NCc1cc(Br)cs1)c1ccccn1` (stereo not given), the cytotoxicity at 10 µM was -17.6%.

`COc1cccc(CN2CCN(c3ccc4nncn4n3)C(C)C2)c1` (stereo not given): the cytotoxicity at 10 µM worked out at 38.3%.

As to `Cc1noc(NC(=O)c2ccc(Br)s2)n1`, the cytotoxicity at 10 µM is -1.35%.

Consider `Cc1cc(CN2CCN(C(c3ccccc3)c3ccccc3)CC2)no1`, for which the cytotoxicity at 10 µM is -6.56%.

In the case of `Cc1cccc(Nc2cc(C3CCCN(CC(N)=O)C3)ccn2)n1` (stereo not given), the cytotoxicity at 10 µM was determined as 12.3%.

For `Fc1cccc(O[C@@H]2C[C@H]3CN(Cc4ccccn4)CCN3C2)c1`, the cytotoxicity at 10 µM is -154%.

In the case of `c1cnc(N2CCC3(CCCN(Cc4ccncc4)C3)CC2)nc1`, the cytotoxicity at 10 µM is -91.6%.

For `CC(C)NC1CCc2[nH]c(=O)ccc2C1` (stereo not given), the cytotoxicity at 10 µM worked out at 3.64%.

With `Cc1csc(CN2CC[C@H]3O[C@H](C(=O)Nc4cccnc4)CC[C@H]32)n1`, the cytotoxicity at 10 µM is -47.1%.

As to `O=C(c1ccsc1)N1C[C@@H]2OCCN(CCN3CCCC3)[C@@H]2C1`, the cytotoxicity at 10 µM is -73.7%.

As to `Cc1ccc(O[C@@H]2C[C@H]3CN(C(=O)Cc4ccccn4)CCN3C2)cc1`, the cytotoxicity at 10 µM was -59%.

Consider `CCCN1CCC(c2nc3ccc(-c4cccc(OC)c4)cn3n2)CC1`, for which the cytotoxicity at 10 µM is -113%.

`CCc1ccc(CN2C[C@@H]3OCCN(c4ccnc(N(C)C)n4)[C@@H]3C2)o1`: the cytotoxicity at 10 µM was determined as 61.8%.

Take `COCCO[C@H]1CCN(c2cc(OC)ncn2)[C@H]1Cc1cccnc1`: the cytotoxicity at 10 µM is -140%.

On to `CN1CCC(c2nnc3ccc(C(=O)N4CCCCC4)cn23)C1` (stereo not given), for which the cytotoxicity at 10 µM was -167%.

For the compound `Cc1cccc(COc2ccc(C(C)N)cc2)c1` (stereo not given), the cytotoxicity at 10 µM is -1.79%.

As to `CN(C)C(=O)N1CC2(CCNCC2)c2cc(Cl)ccc21`, the cytotoxicity at 10 µM is -69.8%.

Consider `c1ccc(-c2cc(CN3C[C@H]4CC[C@@H](C3)N(CC3CCC3)C4)on2)cc1`, for which the cytotoxicity at 10 µM amounted to 3.27%.

With `COc1ccc(NS(=O)(=O)C=c2[nH]c(=O)n3cccc3c2=O)cc1Cl`, the cytotoxicity at 10 µM is -1.47%.

(Values after ChEMBL document CHEMBL4513216, “Probing the Open Global Health Chemical Diversity Library for Multistage-Active Starting Points for Next-Generation Antimalarials” (ACS Infect Dis, 2020).)
